The text below walks through data of paper PMC11003496 (Journal of Enzyme Inhibition and Medicinal Chemistry, 2023).

In one experiment the target is T1, COX-1 (Ovis aries, UniProt P05979).
T1 sequence (P05979 25-600): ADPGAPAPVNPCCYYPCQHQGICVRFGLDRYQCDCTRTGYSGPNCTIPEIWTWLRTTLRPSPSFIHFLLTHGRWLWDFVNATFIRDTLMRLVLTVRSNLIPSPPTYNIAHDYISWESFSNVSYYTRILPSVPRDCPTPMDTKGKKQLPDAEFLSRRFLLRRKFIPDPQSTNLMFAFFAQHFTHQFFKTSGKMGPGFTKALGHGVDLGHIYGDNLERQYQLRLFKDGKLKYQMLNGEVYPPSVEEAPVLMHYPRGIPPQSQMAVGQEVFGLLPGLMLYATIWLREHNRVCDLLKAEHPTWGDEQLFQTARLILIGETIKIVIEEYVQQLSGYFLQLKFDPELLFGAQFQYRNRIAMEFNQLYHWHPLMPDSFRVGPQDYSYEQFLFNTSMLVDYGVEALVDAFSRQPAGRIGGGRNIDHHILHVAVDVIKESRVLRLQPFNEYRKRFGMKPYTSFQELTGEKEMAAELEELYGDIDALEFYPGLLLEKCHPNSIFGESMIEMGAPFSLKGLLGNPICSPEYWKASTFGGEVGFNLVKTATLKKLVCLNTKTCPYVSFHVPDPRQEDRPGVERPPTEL
Description: In vitro COX-1 inhibition. In kind it is biochemical.

A further experiment addresses T2, COX-2 (Homo sapiens, UniProt P35354).
T2 sequence (P35354 18-604): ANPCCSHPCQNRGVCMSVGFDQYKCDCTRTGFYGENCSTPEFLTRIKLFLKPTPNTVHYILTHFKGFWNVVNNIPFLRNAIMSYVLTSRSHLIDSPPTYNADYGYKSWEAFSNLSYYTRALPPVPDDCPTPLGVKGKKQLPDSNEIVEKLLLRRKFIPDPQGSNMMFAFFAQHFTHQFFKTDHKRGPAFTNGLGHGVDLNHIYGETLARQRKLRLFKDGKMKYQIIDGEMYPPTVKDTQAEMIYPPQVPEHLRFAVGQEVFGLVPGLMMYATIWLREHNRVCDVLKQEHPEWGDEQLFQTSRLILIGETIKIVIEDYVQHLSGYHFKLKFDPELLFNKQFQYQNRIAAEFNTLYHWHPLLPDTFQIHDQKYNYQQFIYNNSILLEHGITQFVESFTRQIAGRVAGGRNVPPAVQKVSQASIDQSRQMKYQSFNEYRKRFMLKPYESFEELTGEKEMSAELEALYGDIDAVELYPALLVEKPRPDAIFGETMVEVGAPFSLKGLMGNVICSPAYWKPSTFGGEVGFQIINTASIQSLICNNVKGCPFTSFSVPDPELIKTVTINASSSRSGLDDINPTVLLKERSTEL
Description: biochemical. Particulars: for COX-2 S.I.: in vitro COX-2 selectivity index, IC50 (COX-1)/IC50 (COX-2).

The test system of experiment [1] is MCF7 human breast adenocarcinoma cell line. The experiment can be described thus: MTT cell viability assay, MCF-7. The format is cell-based. Particulars: MCF7, 48 h, read-out: MCF-7 IC50. A general note: Tetrazolium dyes change colour on reduction, which living cells bring about.
In experiment [2] the test system is Hep3b hepatocellular carcinoma cell line. Description: MTT cell viability assay, HEP-3B. In kind it is cell-based. The following applies: Homo sapiens, 48 h, read-out: HEP-3B IC50.
Experiment [3] concerns A549 non-small cell lung cancer. The experiment can be described thus: MTT cell viability assay, A549. In kind it is cell-based. Particulars: Homo sapiens, A549, 48 h, read-out: A549 IC50.
The next experiment has as its system normal fibroblast F180. The experiment can be described thus: MTT cell viability assay, F180. In kind it is cell-based. The following applies: F180, 48 h, read-out: F180 IC50.
The next experiment relates to breast MCF7 cells. Description: Cell cycle analysis by flow cytometry. In kind it is cell-based, human. Particulars: for cell cycle arrest phase: compound at its IC50; for %G0-G1 / %G2-M / %S: compound at its IC50, 24 h. The method in brief:
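MCF7 breast cells were exposed to the test compound for 24 h, then rinsed with PBS, centrifuged and fixed in 70% ethanol. After a PBS wash they were suspended in 0.1 mg/mL RNase and stained with propidium iodide. Flow cytometry on a FACS Calibur measured DNA content to give G0/G1, S and G2/M distribution against negative control.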
(In general: Flow cytometry measures light scatter and fluorescence of single cells or particles in a stream.)

A further experiment deals with MCF7 breast cells. Description: Apoptosis by Annexin-V-FITC/PI flow cytometry. The format is cell-based, human. The following applies: for Apoptosis Early / Apoptosis Late / Apoptosis Total / Necrosis: compound at its IC50, 24 h; for late apoptosis increase compared to control: control 0.27% (late); for early apoptosis increase compared to control: control 0.41% (early). The gist of the method: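 MCF7 breast cells were treated with the test compound for 24 h, then collected and rinsed twice with PBS. They were stained with Annexin-V-FITC plus propidium iodide for 30 min at room temperature in the dark. Analysis on a FACS Calibur flow cytometer gave early apoptotic, late apoptotic and necrotic fractions, compared against untreated control.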

In another experiment the target is T3, aromatase (CYP19A) (Homo sapiens, UniProt P11511).
T3 sequence (P11511 1-503): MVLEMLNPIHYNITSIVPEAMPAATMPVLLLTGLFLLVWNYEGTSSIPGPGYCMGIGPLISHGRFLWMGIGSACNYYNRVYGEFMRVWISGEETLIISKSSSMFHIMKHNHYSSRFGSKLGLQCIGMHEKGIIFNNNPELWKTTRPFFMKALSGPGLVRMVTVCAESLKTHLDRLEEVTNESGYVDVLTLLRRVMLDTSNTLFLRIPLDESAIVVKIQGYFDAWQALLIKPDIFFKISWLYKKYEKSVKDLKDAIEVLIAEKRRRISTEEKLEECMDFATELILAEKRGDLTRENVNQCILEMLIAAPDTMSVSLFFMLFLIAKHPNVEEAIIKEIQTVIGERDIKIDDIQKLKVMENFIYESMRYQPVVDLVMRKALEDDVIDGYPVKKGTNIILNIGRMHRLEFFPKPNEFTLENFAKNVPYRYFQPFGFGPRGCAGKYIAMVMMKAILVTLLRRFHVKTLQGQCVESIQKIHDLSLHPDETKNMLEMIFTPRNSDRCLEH
The experiment can be described thus: Aromatase. In kind it is biochemical.

For another experiment, the target named is EGFR (Homo sapiens, UniProt P00533). The experiment can be described thus: EGFR Kinase Assay Kit. The format is biochemical. The method in brief:
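Kinase kit assay. Each well held kinase buffer with DTT, ATP, and Poly(Glu:Tyr 4:1) PTK substrate (10 mg/ml stock). Test compound was added, and diluted EGFR enzyme started the reaction. Incubated 40 min at 30 °C, then Kinase-Glo Max reagent for 15 min at room temperature, and luminescence read. Controls were no-inhibitor wells and enzyme-free blanks.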

Another experiment addresses B-RAF^V600E (Homo sapiens, UniProt P15056, V600E). The experiment can be described thus: B-RAF^V600E Kinase Assay Kit. The format is biochemical.

EGFR, sequence (P00533 25-1210): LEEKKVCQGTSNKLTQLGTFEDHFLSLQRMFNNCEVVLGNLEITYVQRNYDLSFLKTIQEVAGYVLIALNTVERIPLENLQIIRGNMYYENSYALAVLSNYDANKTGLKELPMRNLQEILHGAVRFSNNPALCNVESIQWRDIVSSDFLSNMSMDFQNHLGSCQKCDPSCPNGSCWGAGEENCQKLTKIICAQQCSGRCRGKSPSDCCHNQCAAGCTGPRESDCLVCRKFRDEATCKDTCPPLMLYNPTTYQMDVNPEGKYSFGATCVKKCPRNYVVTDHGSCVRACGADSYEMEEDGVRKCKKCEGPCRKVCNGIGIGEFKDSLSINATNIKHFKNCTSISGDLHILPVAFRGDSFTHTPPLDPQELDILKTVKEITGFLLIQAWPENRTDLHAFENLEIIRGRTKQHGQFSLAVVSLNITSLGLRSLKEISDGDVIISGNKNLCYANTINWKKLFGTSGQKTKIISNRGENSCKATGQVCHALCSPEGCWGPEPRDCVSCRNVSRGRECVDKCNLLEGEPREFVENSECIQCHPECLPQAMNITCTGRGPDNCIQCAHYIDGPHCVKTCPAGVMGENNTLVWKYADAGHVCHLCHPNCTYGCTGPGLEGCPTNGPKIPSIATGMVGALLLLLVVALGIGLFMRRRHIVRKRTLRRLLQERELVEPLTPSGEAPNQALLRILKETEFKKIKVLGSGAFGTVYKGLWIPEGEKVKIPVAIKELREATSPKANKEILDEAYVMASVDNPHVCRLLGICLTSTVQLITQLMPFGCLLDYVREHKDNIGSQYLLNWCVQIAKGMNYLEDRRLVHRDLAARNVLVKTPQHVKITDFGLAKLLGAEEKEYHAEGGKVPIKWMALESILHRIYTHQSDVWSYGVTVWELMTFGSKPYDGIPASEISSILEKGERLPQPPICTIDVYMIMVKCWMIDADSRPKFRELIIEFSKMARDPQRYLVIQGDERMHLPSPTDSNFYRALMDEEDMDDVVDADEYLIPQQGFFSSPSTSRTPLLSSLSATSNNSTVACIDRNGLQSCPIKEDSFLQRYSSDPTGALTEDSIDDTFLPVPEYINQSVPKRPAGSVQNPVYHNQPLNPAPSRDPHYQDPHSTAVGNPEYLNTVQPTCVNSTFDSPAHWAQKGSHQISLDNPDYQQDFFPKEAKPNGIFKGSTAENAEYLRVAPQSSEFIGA
B-RAF^V600E, sequence (P15056 whole entry V600E): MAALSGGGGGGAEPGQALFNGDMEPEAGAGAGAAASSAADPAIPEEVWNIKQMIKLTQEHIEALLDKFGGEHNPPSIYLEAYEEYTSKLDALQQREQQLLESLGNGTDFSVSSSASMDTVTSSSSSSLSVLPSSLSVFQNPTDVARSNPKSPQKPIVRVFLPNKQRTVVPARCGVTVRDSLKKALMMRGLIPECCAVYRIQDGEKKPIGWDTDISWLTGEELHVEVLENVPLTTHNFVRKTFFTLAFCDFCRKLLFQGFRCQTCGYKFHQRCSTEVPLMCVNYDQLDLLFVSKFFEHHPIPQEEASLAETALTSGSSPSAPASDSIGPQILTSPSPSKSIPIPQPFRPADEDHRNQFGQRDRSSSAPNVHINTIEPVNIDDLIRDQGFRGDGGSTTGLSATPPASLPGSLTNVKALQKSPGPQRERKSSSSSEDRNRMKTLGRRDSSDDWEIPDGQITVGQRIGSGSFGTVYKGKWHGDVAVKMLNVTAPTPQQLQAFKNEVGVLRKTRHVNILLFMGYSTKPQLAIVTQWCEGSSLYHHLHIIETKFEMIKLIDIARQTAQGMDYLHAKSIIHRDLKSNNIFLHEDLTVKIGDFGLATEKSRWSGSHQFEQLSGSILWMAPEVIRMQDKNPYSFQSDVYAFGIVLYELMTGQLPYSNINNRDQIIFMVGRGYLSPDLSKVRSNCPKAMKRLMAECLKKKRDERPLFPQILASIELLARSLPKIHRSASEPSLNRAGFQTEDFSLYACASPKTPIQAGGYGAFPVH

In general, IC50 refers to the concentration that gives 50% inhibition. `Cc1c(-c2nnc(SC/C(=N/O)c3ccccc3)n2-c2ccccc2)nnn1-c1ccc(S(N)(=O)=O)cc1` [Compound 19a, (E)-4-(4-(5-((2-(hydroxyimino)-2-phenylethyl)thio)-4-phenyl-4H-1,2,4-triazol-3-yl)-5-methyl-1H-1,2,3-triazol-1-yl)benzenesulfonamide]: it took 4.84 ± 0.02 µM to reach half-maximal inhibition against COX-1 (IC50). At COX-2, the IC50 is 0.343 ± 0.07 µM and the “COX-2 S.I.” value is 14.11.

For `Cc1ccc(/C(CSc2nnc(-c3nnn(-c4ccc(S(N)(=O)=O)cc4)c3C)n2-c2ccccc2)=N\O)cc1` [Compound 19b, (E)-4-(4-(5-((2-(hydroxyimino)-2-(p-tolyl)ethyl)thio)-4-phenyl-4H-1,2,4-triazol-3-yl)-5-methyl-1H-1,2,3-triazol-1-yl)benzenesulfonamide], the IC50 against COX-1 was found to be 4.42 ± 0.021 µM. Besides, at COX-2, the IC50 was determined as 0.485 ± 0.048 µM and the “COX-2 S.I.” value came to 9.11.

As for `COc1ccc(/C(CSc2nnc(-c3nnn(-c4ccc(S(N)(=O)=O)cc4)c3C)n2-c2ccccc2)=N\O)cc1` [Compound 19c, (E)-4-(4-(5-((2-(hydroxyimino)-2-(4-methoxyphenyl)ethyl)thio)-4-phenyl-4H-1,2,4-triazol-3-yl)-5-methyl-1H-1,2,3-triazol-1-yl)benzenesulfonamide], on COX-1, the 50% inhibitory concentration (IC50) is 10.7 ± 0.025 µM. Besides, on COX-2, it took 0.309 ± 0.041 µM to reach half-maximal inhibition (IC50) and the “COX-2 S.I.” value is listed as 34.62. In addition, the IC50 in [1] was found to be 14 µM. Further, the concentration for half-maximal inhibition (IC50) in experiment [2] fell in the range of 4.5 to 14 µM. Further, the concentration for half-maximal inhibition (IC50) in [3] came to 4.5 µM. Further, in the experiment on normal fibroblast F180, the IC50 is 15.4 µM. In the experiment with breast MCF7 cells, the “cell cycle arrest phase” value is given as “cell cycle arrest at G2/M phase”, the “%G0-G1” value amounted to 37.88%, the “%G2-M” value stood at 26.98% and the “%S” value was 35.14%. Further, in the experiment on MCF7 breast cells, the “Apoptosis Early” value worked out at 21.85%, the “Apoptosis Late” value was 12.36%, the “Apoptosis Total” value is recorded as 41.55 and the Necrosis was 7.34%. Moreover, in the experiment with MCF7 breast cells, the “late apoptosis increase compared to control” value was 45.77 fold and the “early apoptosis increase compared to control” value worked out at 53.29 fold. This compound displayed an IC50 against aromatase (CYP19A) of 22.4 µM. The compound further showed an IC50 on EGFR of 0.112 µM. At B-RAF^V600E, this compound returned an IC50 of 0.09 µM.

In the case of `Cc1c(-c2nnc(SC/C(=N/O)c3ccc(Cl)cc3)n2-c2ccccc2)nnn1-c1ccc(S(N)(=O)=O)cc1` [Compound 19d, (E)-4-(4-(5-((2-(4-chlorophenyl)-2-(hydroxyimino)ethyl)thio)-4-phenyl-4H-1,2,4-triazol-3-yl)-5-methyl-1H-1,2,3-triazol-1-yl)benzenesulfonamide], at COX-1, the midpoint of inhibition, the IC50, lay at 4.63 ± 0.023 µM. Moreover, on COX-2, the 50% inhibitory concentration (IC50) was found to be 0.437 ± 0.037 µM and the “COX-2 S.I.” value is given as 10.59.

For the compound `COc1ccc(-n2c(SC/C(=N/O)c3ccccc3)nnc2-c2nnn(-c3ccc(S(N)(=O)=O)cc3)c2C)cc1` [Compound 19g, (E)-4-(4-(5-((2-(hydroxyimino)-2-phenylethyl)thio)-4-(4-methoxyphenyl)-4H-1,2,4-triazol-3-yl)-5-methyl-1H-1,2,3-triazol-1-yl)benzenesulfonamide], the IC50 against COX-1 came out at 4.76 ± 0.034 µM. Besides, on COX-2, the IC50 stood at 0.394 ± 0.031 µM and the “COX-2 S.I.” value came to 12.08.

In turn, `COc1ccc(-n2c(SC/C(=N/O)c3ccc(C)cc3)nnc2-c2nnn(-c3ccc(S(N)(=O)=O)cc3)c2C)cc1` [Compound 19h, (E)-4-(4-(5-((2-(hydroxyimino)-2-(p-tolyl)ethyl)thio)-4-(4-methoxyphenyl)-4H-1,2,4-triazol-3-yl)-5-methyl-1H-1,2,3-triazol-1-yl)benzenesulfonamide] returned an IC50 at COX-1 of 8.6 ± 0.027 µM. Besides, at COX-2, the IC50 came out at 0.309 ± 0.071 µM and the “COX-2 S.I.” value came to 27.83. Moreover, the concentration for half-maximal inhibition (IC50) in experiment [1] is 15 µM. Also, in [3], the concentration for half-maximal inhibition (IC50) was determined as 4 µM. The half-inhibitory concentration (IC50) with normal fibroblast F180 stood at 11.3 µM. In the experiment with breast MCF7 cells, the “cell cycle arrest phase” value is given as “cell cycle arrest at G2/M phase”, the “%G0-G1” value was found to be 45.44%, the “%G2-M” value is 26.39% and the “%S” value amounted to 28.17%. In the experiment with MCF7 breast cells, the “Apoptosis Early” value is recorded as 22.54%, the “Apoptosis Late” value amounted to 14.91%, the “Apoptosis Total” value is recorded as 42.21 and the Necrosis was found to be 4.76%. In the experiment on MCF7 breast cells, the “late apoptosis increase compared to control” value was 55.22 fold and the “early apoptosis increase compared to control” value worked out at 54.97 fold. This compound had an IC50 on aromatase (CYP19A) of 22.7 µM. In addition, at EGFR, the midpoint of inhibition, the IC50, lay at 0.169 µM. For the same compound, the 50% inhibitory concentration (IC50) at B-RAF^V600E was 0.07 µM.

`COc1ccc(/C(CSc2nnc(-c3nnn(-c4ccc(S(N)(=O)=O)cc4)c3C)n2-c2ccc(OC)cc2)=N\O)cc1` [Compound 19i, (E)-4-(4-(5-((2-(hydroxyimino)-2-(4-methoxyphenyl)ethyl)thio)-4-(4-methoxyphenyl)-4H-1,2,4-triazol-3-yl)-5-methyl-1H-1,2,3-triazol-1-yl)benzenesulfonamide] displayed an IC50 against COX-1 of 4.6 ± 0.048 µM. In addition, on COX-2, the IC50 worked out at 0.363 ± 0.061 µM and the “COX-2 S.I.” value is listed as 12.67.

`COc1ccc(-n2c(SC/C(=N/O)c3ccc(Cl)cc3)nnc2-c2nnn(-c3ccc(S(N)(=O)=O)cc3)c2C)cc1` [Compound 19j, (E)-4-(4-(5-((2-(4-chlorophenyl)-2-(hydroxyimino)ethyl)thio)-4-(4-methoxyphenyl)-4H-1,2,4-triazol-3-yl)-5-methyl-1H-1,2,3-triazol-1-yl)benzenesulfonamide]: the IC50 against COX-1 is 3.43 ± 0.026 µM; against COX-2 it was 0.397 ± 0.025 µM; in experiment [2] it was 4.5 µM. Also, on COX-2, the “COX-2 S.I.” value stood at 8.63.

Turning to `COc1cccc2c1C(=O)c1c(O)c3c(c(O)c1C2=O)C[C@@](O)(C(=O)CO)C[C@@H]3O[C@H]1C[C@H](N)[C@H](O)[C@H](C)O1` [Doxorubicin, doxorubicin, reference compound], the half-maximal inhibitory concentration (IC50) in [1] was determined as 0.3 µM; in the experiment on normal fibroblast F180, 4.28 µM.

In turn, `COC(=O)N[C@@H](C)CNc1nccc(-c2cn(C(C)C)nc2-c2cc(Cl)cc(NS(C)(=O)=O)c2F)n1` [Encorafenib, encorafenib, reference compound] registered an IC50 at EGFR of 0.037 µM.

On to `CNC(=O)c1cc(Oc2ccc(NC(=O)Nc3ccc(Cl)c(C(F)(F)F)c3)cc2)ccn1` [Sorafenib, sorafenib, reference compound], for which the IC50 in experiment [2] is 3.5 µM.
